# Tests used:
# [1] = Inhibition of WR99210-resistant form-A Plasmodium falciparum DHFR-TS I51N, C59R, N108S, L164I, D54N mutant expressed in Escherichia coli BL21(DE3)
# How it was run: (§1)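 The recombinant enzyme was expressed in E. coli BL21(DE3) and purified by methotrexate-Sepharose affinity chromatography. Each reaction was started by adding 0.008 to 0.01 U of enzyme in the presence of varying inhibitor amounts. DHFR activity was read on a microplate spectrophotometer, and IC50 was taken from the inhibition data.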
# [2] = Inhibition of WR99210-resistant form-1 Plasmodium falciparum I51N, C59R, N108S, I164L mutant expressed in Escherichia coli BL21(DE3); how it was run: as §1
# [3] = Inhibition of WR99210-resistant form-1 Plasmodium falciparum I51N, C59R, N108S, I164L mutant expressed in Escherichia coli BL21(DE3) by Michaelis-Menten based competitive inhibition assay
# [4] = Inhibition of WR99210-resistant form-3 Plasmodium falciparum N51I, C59R, N108T, I164L mutant expressed in Escherichia coli BL21(DE3); how it was run: as §1
# [5] = Inhibition of WR99210-resistant form-2 Plasmodium falciparum N51I, C59R, N108S, I164L mutant expressed in Escherichia coli BL21(DE3) by Michaelis-Menten based competitive inhibition assay
# [6] = Inhibition of Plasmodium falciparum DHFR QM template N51I, C59R, S108N, I164L mutant expressed in Escherichia coli BL21(DE3); how it was run: as §1
# [7] = Inhibition of Plasmodium falciparum DHFR-TS QM template N51I, C59R, S108N, I164L mutant expressed in Escherichia coli BL21(DE3) by Michaelis-Menten based competitive inhibition assay
# [8] = Inhibition of WR99210-resistant form-2 Plasmodium falciparum N51I, C59R, N108S, I164L mutant expressed in Escherichia coli BL21(DE3); how it was run: as §1
# [9] = Inhibition of Plasmodium falciparum DHFR QM template N51I, C59R, S108N, I164L mutant expressed in Escherichia coli BL21(DE3) by Michaelis-Menten based competitive inhibition assay
# [10] = target: T1, Bifunctional dihydrofolate reductase-thymidylate synthase (Plasmodium falciparum (isolate 3D7), UniProt Q8I1R6, C59R/I164L/K96N/N51I/S108N); assay: Inhibition of pyrimethamine-resistant form-2 Plasmodium falciparum N51I, C59R, S108N, I164L, K96N mutant expressed in Escherichia coli BL21(DE3) by Michaelis-Menten based competitive inhibition assay
# T1 sequence (Q8I1R6 whole entry N51I/C59R/K96N/S108N/I164L): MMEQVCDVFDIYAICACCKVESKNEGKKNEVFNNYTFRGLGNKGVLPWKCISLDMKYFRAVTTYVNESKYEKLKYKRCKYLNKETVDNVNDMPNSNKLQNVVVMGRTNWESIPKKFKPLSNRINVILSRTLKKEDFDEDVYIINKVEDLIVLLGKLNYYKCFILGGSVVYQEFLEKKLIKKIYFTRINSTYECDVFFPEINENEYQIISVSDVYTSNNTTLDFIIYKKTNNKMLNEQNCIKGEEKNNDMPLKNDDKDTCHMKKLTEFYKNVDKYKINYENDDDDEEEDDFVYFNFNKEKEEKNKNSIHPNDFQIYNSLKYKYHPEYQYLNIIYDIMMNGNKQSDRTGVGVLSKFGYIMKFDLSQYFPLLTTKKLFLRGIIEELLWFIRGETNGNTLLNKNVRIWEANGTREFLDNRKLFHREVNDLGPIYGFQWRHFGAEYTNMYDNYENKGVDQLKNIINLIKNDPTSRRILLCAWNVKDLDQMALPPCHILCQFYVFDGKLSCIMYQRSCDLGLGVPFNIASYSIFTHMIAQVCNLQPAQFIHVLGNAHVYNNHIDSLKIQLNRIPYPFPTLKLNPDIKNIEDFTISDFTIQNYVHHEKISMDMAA
# [11] = Inhibition of pyrimethamine-resistant form-1 Plasmodium falciparum N51I, C59R, S108N, I164L, D187A mutant expressed in Escherichia coli BL21(DE3); how it was run: as §1
# [12] = Inhibition of pyrimethamine-resistant form-1 Plasmodium falciparum N51I, C59R, S108N, I164L, D187A mutant expressed in Escherichia coli BL21(DE3) by Michaelis-Menten based competitive inhibition assay
# [13] = Inhibition of pyrimethamine-resistant form-3 Plasmodium falciparum N51I, C59R, S108N, I164L, I150V, N182I, N201D mutant expressed in Escherichia coli BL21(DE3); how it was run: as §1
# [14] = target: T1, Bifunctional dihydrofolate reductase-thymidylate synthase; assay: Inhibition of pyrimethamine-resistant form-2 Plasmodium falciparum N51I, C59R, S108N, I164L, K96N mutant expressed in Escherichia coli BL21(DE3)
# [15] = Inhibition of Plasmodium falciparum DHFR-TS QM template N51I, C59R, S108N, I164L mutant expressed in Escherichia coli BL21(DE3); how it was run: as §1
# [16] = Inhibition of pyrimethamine-resistant form-3 Plasmodium falciparum N51I, C59R, S108N, I164L, I150V, N182I, N201D mutant expressed in Escherichia coli BL21(DE3) by Michaelis-Menten based competitive inhibition assay
# [17] = Inhibition of WR99210-resistant form-3 Plasmodium falciparum N51I, C59R, N108T, I164L mutant expressed in Escherichia coli BL21(DE3) by Michaelis-Menten based competitive inhibition assay
Structure (SMILES),IC50 [1],IC50 [2],Ki [3],IC50 [4],Ki [5],IC50 [6],Ki [7],IC50 [8],Ki [9],Ki [10],IC50 [11],Ki [12],IC50 [13],IC50 [14],IC50 [15],Ki [16],Ki [17]
CC1(C)N=C(N)N=C(N)N1OCCCOc1cc(Cl)c(Cl)cc1Cl,40000 nM,200 nM,8.09 nM,680 nM,17.6 nM,50 nM,209 nM,60 nM,859 nM,292 nM,50 nM,514 nM,920 nM,90 nM,160 nM,147 nM,72.4 nM
CCc1nc(N)nc(N)c1-c1ccc(Cl)cc1 [PYRIMETHAMINE],7200 nM,90 nM,3.57 nM,1820 nM,7.26 nM,420 nM,2.1 nM,10 nM,1.9 nM,–,870 nM,1.24 nM,3470 nM,–,170 nM,1.07 nM,15.5 nM

# — ChEMBL document CHEMBL1137664, “Conflicting requirements of Plasmodium falciparum dihydrofolate reductase mutations conferring resistance to pyrimethamine-WR99210 combination” (Antimicrob Agents Chemother, 2007)
